Data as given in PMC3367325 (Journal of Natural Products, 2012).
Like-named read-outs stand apart in the source and are kept apart here. Peptide text beside a SMILES is read from it. * marks the point of attachment. Cbz = O=C(OCc1ccccc1)*

Legend:
alpha(2B) adrenoceptor = settings: cited from earlier work
[1] = pH of greater than seven; has been reported, no reference given; cited from earlier work
[2] = biological target: human 20S proteasome (T-L activity) (Homo sapiens, UniProt Q99436); assay: Tryptic-like; assay type: biochemical; settings: purified human 20S proteasome
HeLa cells = assay: Accumulation of ubiquitinylated proteins, confocal microscopy; assay type: cell-based, human; settings: 1.0 µM, 2 h, versus vehicle, p =0.001
[3] = biological target: T1, human 20S proteasome (CT-L activity) (Homo sapiens, UniProt P28074)
Aggregation assay = assay type: physicochemical; settings: 1 to 10 µM
[4] = biological target: T1, human 20S proteasome (CT-L activity); assay: IC50 pre- and post-centrifugation of palau’amine in reaction buffer; assay type: biochemical; settings: 15,000g for 30 min, supernatant
In short: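 Test compound in reaction buffer was spun at 15000g for 30 min, and the IC50 was compared with that of unspun material. CT-L assay: 1 nM purified human 20S proteasome in 50 mM Tris-HCl pH 7.5 with 0.03% SDS and Suc-LLVY-AMC at its Km, at 37 °C. AMC fluorescence (ex 380/em 460 nm) was read each minute for 30 min, and the maximal rate gave activity.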

[5] = biological target: T1, human 20S proteasome (CT-L activity); assay: Chymotryptic-like; assay type: biochemical; settings: purified human 20S proteasome

For NC1=N[C@]23CCCN2C(=O)c2cc(Br)c(Br)n2[C@@H]3N1 (racemic) [(±) -2, ±-dibromophakellin], the “Activity against the alpha(2B) adrenoceptor” value (alpha(2B) adrenoceptor) is listed as “agonist activity”.
In the case of NC[C@@H]1[C@H]2CN3C(=O)c4cccn4[C@@H]4NC(N)=N[C@@]43[C@@H]2[C@]2(N=C(N)N[C@H]2O)[C@H]1Cl.O=C(O)C(F)(F)F (racemic) [(±) - 1, palau’amine], the “Stability at pH greater than seven (reported)” value [1] is given as “unstable”, the “Effect on T-L activity of the proteasome” value [2] is given as “did not affect” and the “Accumulation of ubiquitinylated proteins (ubiquitin-Alexa 546 red fluorescence)” value (HeLa cells) is given as “robust increase”. For the same compound, the “CT-L proteolytic activity of 20S proteasome pre-washing” value ([3]; 1 µM MG-132, 1 µM epoxomicin, 10 µM palau’amine, 1 nM 20S) was “complete abrogation”, the “Binding mechanism to the 20S proteasome” value ([3]; kinetic analysis and washing experiments) was “irreversible-type” and the “CT-L proteolytic activity of 20S proteasome post-washing” value ([3]; washed with 500 volumes of reaction buffer) was “complete abrogation”. The Formation of aggregates (Aggregation assay) was “not to form aggregates” and the “Change in CT-L IC50 post-centrifugation versus pre-centrifugation” value [4] was “no significant change”.
For CC(C)C[C@@H](C=O)NC(=O)[C@H](CC(C)C)NC(=O)[C@H](CC(C)C)NC(=O)OCc1ccccc1 [MG-132, reference compound] (Cbz-Leu-Leu-Leu-aldehyde), the “CT-L proteolytic activity of 20S proteasome post-washing” value [3] was “almost completely restored” and the “CT-L proteolytic activity of 20S proteasome pre-washing” value [3] was “completely abrogated”.
With O=c1c2cc(Br)c(Br)n2cc2n1CCC2 [compound 4] the “Inhibition of the proteasome (all activities)” value [5] was “devoid of all activity”.
